# ChEMBL document CHEMBL1140724, “Identification of human intestinal carboxylesterase as the primary enzyme for activation of a doxazolidine carbamate prodrug” (J Med Chem, 2008)
# Assays:
# [1] = system: MCF7; experiment: Growth inhibition of doxorubicin-sensitive human MCF7 cells after 24 hrs in presence of human carboxylesterase 1; format: functional, cell-based; conditions: MCF7, 24 h
# Outline: (§1)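 MCF-7 or MCF-7/Adr cells in RPMI 1640 with 10% fetal calf serum were seeded and left overnight to adhere. Medium was then replaced with complete medium holding prodrug in DMSO (1% final), alone or with additive: recombinant hiCE 250 ng/mL, hCE1 2.5 µg/mL, pig liver esterase 30 µg/mL, or N-Hep G2 lysate 83.5 µg protein/mL. Exposure was 24 h, then fresh medium.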
# [2] = system: MCF7; experiment: Growth inhibition of doxorubicin-sensitive human MCF7 cells after 24 hrs in presence of human carboxylesterase 1 relative to pentyl PABC-Doxorubicin; format: functional
# [3] = Growth inhibition of […] human MCF7/Adr cells after 24 hrs in presence of human carboxylesterase 1 relative to pentyl PABC-Doxorubicin; format: functional, NCI/ADR-RES
# [4] = system: MCF7; experiment: (§2) Growth inhibition of doxorubicin-sensitive human MCF7 cells after 24 hrs; format: functional, cell-based; conditions: MCF7, 24 h; outline: as §1
# [5] = Growth inhibition of doxorubicin-resistant human MCF7/Adr cells after 24 hrs; format: functional, cell-based; conditions: NCI/ADR-RES; outline: as §1
# [6] = Growth inhibition of human MCF7/Adr cells after 24 hrs in presence of human carboxylesterase 1; conditions: NCI/ADR-RES
# [7] = Growth inhibition of human U373MG cells containing U373IRES plasmid after 1 hr; format: functional, cell-based, U-373MG ATCC; conditions: U373 MG
# Outline: (§3)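 U373MG glioblastoma cells (vector U373IRES, hCE1-overexpressing UhCE1, or hiCE-overexpressing UhiCE) were cultured in DMEM with 10% fetal calf serum and no antibiotics. They were exposed to graded prodrug for 1 h. Growth inhibition was measured as IC50, with points as mean ± standard deviation of six measurements.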
# [8] = Growth inhibition of human U373MG cells containing UhCE1 expressing plasmid after 1 hr; format: functional, cell-based, U-373MG ATCC; conditions: U373 MG; outline: as §3
# [9] = Growth inhibition of human U373MG cells containing UhiCE expressing plasmid after 1 hr; format: functional, cell-based, U-373MG ATCC; conditions: U373 MG; outline: as §3
# [10] = system: MCF7; experiment: Growth inhibition of doxorubicin-sensitive human MCF7 cells after 24 hrs in presence of pig liver esterase; format: functional, cell-based; conditions: MCF7, 24 h; outline: as §1
# [11] = system: MCF7; experiment: Growth inhibition of doxorubicin-sensitive human MCF7 cells after 24 hrs in presence of human intestinal carboxylesterase; format: functional, cell-based; conditions: MCF7, 24 h; outline: as §1
# [12] = system: MCF7; experiment: Growth inhibition of doxorubicin-sensitive human MCF7 cells after 24 hrs in presence of N-Hep G2 lysate; format: functional, cell-based; conditions: MCF7, 24 h; outline: as §1
# [13] = Growth inhibition of […] human MCF7/Adr cells after 24 hrs in presence of human intestinal carboxylesterase; format: functional, cell-based; conditions: NCI/ADR-RES; outline: as §1
# [14] = Growth inhibition of […] human MCF7/Adr cells after 24 hrs in presence of N-Hep G2 lysate; format: functional, cell-based; conditions: NCI/ADR-RES; outline: as §1
# [15] = system: MCF7; experiment: Growth inhibition of doxorubicin-sensitive human MCF7 cells after 24 hrs in presence of human intestinal carboxylesterase relative to pentyl PABC-Doxorubicin; format: functional
# [16] = system: MCF7; experiment: Growth inhibition of doxorubicin-sensitive human MCF7 cells after 24 hrs in presence of N-Hep G2 lysate relative to pentyl PABC-Doxorubicin; format: functional
# [17] = Growth inhibition of […] human MCF7/Adr cells after 24 hrs in presence of human intestinal carboxylesterase relative to pentyl PABC-Doxorubicin; format: functional, NCI/ADR-RES
# [18] = Growth inhibition of […] human MCF7/Adr cells after 24 hrs in presence of N-Hep G2 lysate relative to pentyl PABC-Doxorubicin; format: functional, NCI/ADR-RES
# [19] = Growth inhibition of human U373IRES cells after 1 hr; format: functional, U-373MG ATCC; outline: as §3
# [20] = system: MCF7; experiment: Growth inhibition of human MCF7 cells; format: functional, cell-based
# [21] = Growth inhibition of human MCF7/Adr cells; format: functional, cell-based; conditions: NCI/ADR-RES
# [22] = system: SK-HEP1; experiment: Growth inhibition of human SK-HEP-1 cells; format: functional, cell-based
# [23] = system: HepG2; experiment: Growth inhibition of human HepG2 cells; format: functional, cell-based
# [24] = Growth inhibition of human N-HepG2 cells; format: functional, cell-based
# [25] = Growth inhibition of rat H9c2(2-1) cells; format: functional
# [26] = species on record: Sus scrofa; experiment: Hydrolysing activity of pig liver esterase assessed as doxorubicin production
# [27] = species on record: Homo sapiens; experiment: Hydrolysing activity of human recombinant intestinal carboxylesterase
# Outline: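 Recombinant baculovirus-expressed hiCE (26 µg/mL) was incubated with 50 µM prodrug in 5% DMSO with FBS/RPMI/PBS pH 7.4. Timed aliquots were quenched in equal-volume ethanol, held at -20 °C overnight and centrifuged. 1 unit = 1 µM Dox per hour; specific activity is per mg protein.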
# [28] = system: MCF7; experiment: as §2; format: functional; outline: as §1
# [29] = system: MCF7; experiment: Growth inhibition of doxorubicin-sensitive human MCF7 cells after 24 hrs in presence of pig liver esterase relative to pentyl PABC-Doxorubicin; format: functional
# [30] = Growth inhibition of doxorubicin-resistant human MCF7/Adr cells after 24 hrs in presence of human intestinal carboxylesterase; format: functional, NCI/ADR-RES; outline: as §1
# [31] = Growth inhibition of human U373MG cells containing UhiCE expressing plasmid after 1 hr relative to pentyl PABC-Doxorubicin; format: functional, U-373MG ATCC
# Outline: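 UhiCE cells were preincubated 2 h with 10 µM benzil, a membrane-permeable CE inhibitor, before 1 h prodrug exposure. IC50 was compared with prodrug alone, using means of six measurements.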
structure (smiles),measurement,setting,value
O=S(=O)(Nc1ccc(NS(=O)(=O)c2ccc(Cl)cc2)cc1)c1ccc(Cl)cc1,IC50,[1],1 µM
same,Fold change,[2],>1
same,Fold change,[3],>1
same,IC50,[4],> 1 µM
same,IC50,[5],> 1 µM
same,IC50,[6],0.794 µM
"COc1cccc2c1C(=O)c1c(O)c3c(c(O)c1C2=O)C[C@@](O)(C(=O)CO)C[C@@H]3OC1C[C@H](N)[C@H](O)[C@H](C)O1 (single isomer, unassigned) [DOXORUBICIN]",IC50,[7],0.158 µM
same,IC50,[8],0.158 µM
same,IC50,[9],0.2 µM
CCCCCOC(=O)Nc1ccc(COC(=O)N2CO[C@@H]3[C@H](C)O[C@H](O[C@H]4C[C@](O)(C(=O)CO)Cc5c(O)c6c(c(O)c54)C(=O)c4c(OC)cccc4C6=O)C[C@@H]32)cc1,IC50,[10],0.00398 µM
same,IC50,[11],0.0158 µM
same,IC50,[12],0.251 µM
same,IC50,[13],0.0126 µM
same,IC50,[14],0.158 µM
same,Fold change,[15],>63
same,Fold change,[16],>4
same,Fold change,[17],>79
same,Fold change,[18],>6
same,Fold change,[19],1
same,IC50,[20],2.51 µM
same,IC50,[21],0.316 µM
same,IC50,[22],1 µM
same,IC50,[23],0.0501 µM
same,IC50,[24],0.02 µM
same,IC50,[25],0.631 µM
same,Activity,[26],47 µM/h
same,Activity,[27],0.065 µM/h
same,IC50,[4],> 1 µM
same,IC50,[5],> 1 µM
same,Fold change,[28],1
same,Fold change,[29],>100
same,Fold change,[30],> 79
same,IC50,[7],> 1 µM
same,IC50,[8],> 1 µM
same,Fold change,[31],>20
